{
  "source": "ChEMBL document CHEMBL2390883",
  "about": "“Dissecting the pharmacophore of curcumin. Which structural element is critical for which action?” (J Nat Prod, 2013)",
  "key": {"[1]": {"biological_target": "T1, Nuclear factor erythroid 2-related factor 2 (Homo sapiens) (UniProt Q16236)", "T1 sequence (whole entry)": "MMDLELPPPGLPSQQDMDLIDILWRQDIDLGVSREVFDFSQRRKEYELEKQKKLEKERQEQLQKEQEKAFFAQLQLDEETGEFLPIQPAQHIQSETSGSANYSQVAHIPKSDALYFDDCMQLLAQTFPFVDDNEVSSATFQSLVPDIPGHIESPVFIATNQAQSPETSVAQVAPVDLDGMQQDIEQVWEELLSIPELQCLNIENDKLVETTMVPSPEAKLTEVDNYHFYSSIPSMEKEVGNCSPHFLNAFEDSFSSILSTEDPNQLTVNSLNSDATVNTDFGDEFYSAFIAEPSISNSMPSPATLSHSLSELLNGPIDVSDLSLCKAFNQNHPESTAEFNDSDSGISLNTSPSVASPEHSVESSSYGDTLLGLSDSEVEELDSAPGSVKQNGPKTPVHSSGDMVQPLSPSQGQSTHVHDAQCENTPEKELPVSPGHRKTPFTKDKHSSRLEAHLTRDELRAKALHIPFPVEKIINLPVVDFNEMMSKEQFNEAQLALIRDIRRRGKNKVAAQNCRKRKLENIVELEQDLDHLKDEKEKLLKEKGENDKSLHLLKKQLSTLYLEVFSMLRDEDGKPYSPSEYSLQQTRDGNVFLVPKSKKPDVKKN", "assay": "Activation of Nrf2/ARE-mediated transcription in human SK-N-SH cells after 6 hrs by luciferase reporter gene assay", "assay_type": "cell-based", "procedure,_shortened": "(§1)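 SK-N-SH cells were transiently transfected with pGL3-ARE-Luc. After 24 h they were exposed to increasing concentrations of compound for 6 h. Cells were washed in PBS and lysed in Tris-phosphate pH 7.8 buffer with MgCl₂, DTT, Triton X-100 and glycerol, then luciferase activity was read in the supernatant. Output is fold induction over untreated cells; three independent experiments, mean SD, Student's t test.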"}, "Homo sapiens": {"species": "Homo sapiens", "assay": "(§2) Inhibition of NF-kappaB in human 5.1 cells assessed as inhibition of TNFalpha-induced HIV-1-LTR activation after 6 hrs by luciferase reporter gene assay", "assay_type": "cell-based", "procedure,_shortened": "(§3)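 Jurkat-derived 5.1 clone, stably carrying HIV-LTR-driven luciferase and maintained under G418. Cells were preincubated with compound at the indicated doses, then stimulated with TNFα for 6 h (methods give 20 ng/mL, legend 2 ng/mL). Luciferase was read from lysate. Output is % inhibition versus TNFα alone; IC50 from curve fitting.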"}, "[2]": {"tested_on": "Human immunodeficiency virus 1", "assay": "Antiviral activity against VSV-G protein pseudotyped human immunodeficiency virus 1 infected in human Jurkat cells assessed as inhibition of HIV-1 replication incubated 30 mins prior to infection measured after 12 hrs by luciferase reporter gene assay", "assay_type": "functional, organism-based", "procedure,_shortened": "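Jurkat cells at 10⁶/mL were pretreated with compounds at increasing doses for 30 min. They were then infected with VSV-G-pseudotyped pNL4-3.Luc.R⁻E⁻ (200 ng p24). Firefly luciferase was read in lysates (Tris-phosphate pH 7.8, Triton X-100) 12 h after infection. Values are % activation versus untreated infected cells (100%), given as mean ± SD of independent experiments; IC₅₀ by curve fitting.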"}, "[3]": {"assay": "as §2", "assay_type": "cell-based", "procedure,_shortened": "as §3"}, "[4]": {"biological_target": "Mitogen-activated protein kinase 9 (Homo sapiens) (UniProt P45984)", "sequence (P45984 whole entry, looked up)": "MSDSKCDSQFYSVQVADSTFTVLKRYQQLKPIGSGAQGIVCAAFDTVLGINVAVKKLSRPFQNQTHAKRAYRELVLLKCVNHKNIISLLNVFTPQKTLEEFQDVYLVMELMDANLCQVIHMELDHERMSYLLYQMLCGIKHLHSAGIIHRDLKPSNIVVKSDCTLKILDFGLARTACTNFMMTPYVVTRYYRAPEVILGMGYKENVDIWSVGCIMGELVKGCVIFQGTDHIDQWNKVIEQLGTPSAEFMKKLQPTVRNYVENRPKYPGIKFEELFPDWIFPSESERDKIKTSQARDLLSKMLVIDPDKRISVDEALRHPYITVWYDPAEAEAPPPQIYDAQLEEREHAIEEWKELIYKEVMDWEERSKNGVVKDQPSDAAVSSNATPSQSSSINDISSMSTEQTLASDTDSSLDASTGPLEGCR", "assay": "Inhibition of PMA-induced JNK2 phosphorylation in human Jurkat cells after 30 mins by Western blotting analysis"}, "[5]": {"biological_target": "Transcription factor p65 (Homo sapiens) (UniProt Q04206)", "sequence (Q04206 whole entry)": "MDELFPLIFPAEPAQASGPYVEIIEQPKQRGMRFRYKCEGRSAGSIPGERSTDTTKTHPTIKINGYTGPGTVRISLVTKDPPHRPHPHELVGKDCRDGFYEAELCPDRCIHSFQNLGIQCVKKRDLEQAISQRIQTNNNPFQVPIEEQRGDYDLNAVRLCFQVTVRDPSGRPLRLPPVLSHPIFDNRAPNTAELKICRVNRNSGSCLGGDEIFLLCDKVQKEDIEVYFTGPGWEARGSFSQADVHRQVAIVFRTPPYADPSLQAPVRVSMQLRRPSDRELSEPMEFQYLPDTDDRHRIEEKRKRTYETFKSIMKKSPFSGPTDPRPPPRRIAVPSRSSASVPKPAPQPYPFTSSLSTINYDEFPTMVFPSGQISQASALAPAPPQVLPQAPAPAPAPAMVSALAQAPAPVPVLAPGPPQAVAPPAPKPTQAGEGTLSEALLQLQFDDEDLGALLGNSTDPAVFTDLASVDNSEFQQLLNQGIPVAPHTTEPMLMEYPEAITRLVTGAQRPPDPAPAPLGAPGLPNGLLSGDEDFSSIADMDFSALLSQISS", "assay": "Inhibition of PMA-induced NF-kappaB p65 phosphorylation in human Jurkat cells after 30 mins by Western blotting analysis", "assay_type": "cell-based", "procedure,_shortened": "(§4)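 Jurkat cells (10⁶/mL) were preincubated 30 min with compound, then given PMA (50 ng/mL) for 15 min. Protein was extracted in NP-40 lysis buffer with protease and phosphatase inhibitors. 30 μg per lane was run on 10% SDS-PAGE and transferred to nitrocellulose. Blots were probed for phospho- and total ERK1/2, JNK, p65 and IκBα (incl. phospho-Ser32/36), with tubulin as loading control.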"}, "[6]": {"biological_target": "T1, Nuclear factor erythroid 2-related factor 2 (Homo sapiens)", "assay": "Activation of Nrf2/ARE-mediated transcription in human SK-N-SH cells at high concentration after 6 hrs by luciferase reporter gene assay", "assay_type": "cell-based", "procedure,_shortened": "as §1"}, "SK-N-SH": {"tested_on": "SK-N-SH", "assay": "Cytotoxicity against human SK-N-SH cells after 6 hrs", "assay_type": "cell-based"}, "[7]": {"biological_target": "Mitogen-activated protein kinase; ERK1/ERK2 (Homo sapiens) (UniProt P27361+P28482)", "sequence (P27361 whole entry, looked up)": "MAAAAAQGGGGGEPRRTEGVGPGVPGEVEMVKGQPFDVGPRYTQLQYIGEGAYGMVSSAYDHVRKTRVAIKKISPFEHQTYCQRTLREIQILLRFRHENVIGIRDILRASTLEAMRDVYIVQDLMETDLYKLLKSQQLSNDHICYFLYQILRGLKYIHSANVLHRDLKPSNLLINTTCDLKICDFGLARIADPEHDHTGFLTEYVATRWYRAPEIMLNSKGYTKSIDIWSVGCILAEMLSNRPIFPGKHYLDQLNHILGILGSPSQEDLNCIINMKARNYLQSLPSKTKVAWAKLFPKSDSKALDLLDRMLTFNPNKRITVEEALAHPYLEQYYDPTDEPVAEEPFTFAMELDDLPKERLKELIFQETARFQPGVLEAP", "sequence (P28482 whole entry, looked up)": "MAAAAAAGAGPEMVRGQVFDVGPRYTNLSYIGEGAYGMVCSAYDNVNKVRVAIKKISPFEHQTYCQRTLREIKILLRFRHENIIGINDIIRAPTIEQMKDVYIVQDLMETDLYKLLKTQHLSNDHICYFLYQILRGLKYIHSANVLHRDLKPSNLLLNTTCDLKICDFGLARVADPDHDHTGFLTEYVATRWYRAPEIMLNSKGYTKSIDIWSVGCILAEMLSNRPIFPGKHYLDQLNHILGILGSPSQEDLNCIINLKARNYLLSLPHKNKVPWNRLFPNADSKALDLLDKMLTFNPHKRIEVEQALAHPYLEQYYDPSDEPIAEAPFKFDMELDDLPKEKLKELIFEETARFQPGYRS", "assay": "Inhibition of PMA-induced ERK 1/2 phosphorylation in human Jurkat cells after 30 mins by Western blotting analysis", "assay_type": "cell-based", "procedure,_shortened": "as §4"}, "[8]": {"biological_target": "Mitogen-activated protein kinase 8 (Homo sapiens) (UniProt P45983)", "sequence (P45983 whole entry)": "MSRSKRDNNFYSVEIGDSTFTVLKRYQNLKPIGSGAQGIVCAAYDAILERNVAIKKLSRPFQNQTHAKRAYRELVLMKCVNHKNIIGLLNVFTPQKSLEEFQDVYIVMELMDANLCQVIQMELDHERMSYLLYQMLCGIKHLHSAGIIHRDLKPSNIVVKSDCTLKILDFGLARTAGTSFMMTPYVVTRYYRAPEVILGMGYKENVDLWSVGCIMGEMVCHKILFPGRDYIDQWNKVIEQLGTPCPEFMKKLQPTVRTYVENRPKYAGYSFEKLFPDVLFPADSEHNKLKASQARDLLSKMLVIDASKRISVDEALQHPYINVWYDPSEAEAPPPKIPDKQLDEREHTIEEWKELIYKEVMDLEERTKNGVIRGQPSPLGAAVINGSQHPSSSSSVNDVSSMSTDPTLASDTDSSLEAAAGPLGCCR", "assay": "Inhibition of PMA-induced JNK1 phosphorylation in human Jurkat cells after 30 mins by Western blotting analysis", "assay_type": "cell-based", "procedure,_shortened": "as §4"}, "HeLa": {"tested_on": "HeLa", "assay": "Cytotoxicity against human HeLa cells after 12 hrs", "assay_type": "cell-based"}, "[9]": {"biological_target": "T1, Nuclear factor erythroid 2-related factor 2 (Homo sapiens)", "assay": "Activation of Nrf2/ARE-mediated transcription in human SK-N-SH cells at low concentration after 6 hrs by luciferase reporter gene assay", "assay_type": "cell-based", "procedure,_shortened": "as §1"}, "[10]": {"tested_on": "Human immunodeficiency virus 1", "assay": "Antiviral activity against VSV-G protein pseudotyped human immunodeficiency virus 1 infected in human Jurkat cells assessed as inhibition of HIV-1 replication incubated 30 mins prior to infection measured after 12 hrs by luciferase reporter gene assay relative to curcumin", "assay_type": "functional"}, "Jurkat [11]": {"tested_on": "Jurkat", "assay": "Cytotoxicity against human Jurkat cells after 6 hrs", "assay_type": "cell-based"}, "[12]": {"assay": "Inhibition of Tat-induced HIV-1-Long terminal repeat transactivation in human Hela Tat-Luc cells after 12 hrs by luciferase reporter gene assay", "assay_type": "cell-based", "settings": "Human immunodeficiency virus 1, HeLa", "procedure,_shortened": "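HeLa cells stably transfected with pLTR-Luc and pcDNA3-Tat were exposed to compound at the indicated doses, or to DRB (50 μM) as reference, for 12 h. Luciferase activity was then measured. Output is % activation relative to untreated cells; four independent experiments, mean SD, Student's t test; IC50 from curve fitting.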"}, "Jurkat [13]": {"tested_on": "Jurkat", "assay": "Inhibition of PMA-induced NF-kappaB activation in human Jurkat cells assessed as inhibition of IkappaBalpha phosphorylation after 30 mins by Western blotting analysis", "assay_type": "cell-based", "procedure,_shortened": "as §4"}, "Jurkat [14]": {"tested_on": "Jurkat", "assay": "Inhibition of PMA-induced NF-kappaB activation in human Jurkat cells assessed as inhibition of IkappaBalpha degradation after 30 mins by Western blotting analysis", "assay_type": "cell-based", "procedure,_shortened": "as §4"}},
  "note": "Calls of active or inactive are those of the source. The rule behind the calls is not given here.",
  "data": [
    {"smiles": "COc1cc(CCC(=O)CC(=O)CCc2ccc(O)c(OC)c2)ccc1O", "values": [
      {"measurement": "Activity", "setting": "[1]", "result": "inactive"},
      {"measurement": "inhibition", "setting": "Homo sapiens", "result": "Active"}
    ]},
    {"smiles": "COc1cc(/C=C/C(=O)CC(=O)/C=C/c2cc(CC=C(C)C)c(O)c(OC)c2)cc(CC=C(C)C)c1O", "values": [
      {"measurement": "Activity", "setting": "[1]", "result": "inactive"},
      {"measurement": "inhibition", "setting": "Homo sapiens", "result": "inactive"}
    ]},
    {"smiles": "COc1cc(/C=C/C(=O)CC(=O)/C=C/c2ccc(O)c(OC)c2)ccc1O", "note": "[CURCUMIN]", "values": [
      {"measurement": "Activity", "setting": "[2]", "result": "Active"},
      {"measurement": "Activity", "setting": "[1]", "result": "Active"},
      {"measurement": "IC50", "setting": "[3]", "result": 16.4, "unit": "µM"}
    ]},
    {"smiles": "COc1cc(CCC(=O)CC(=O)CCc2cc(CCC(C)C)c(O)c(OC)c2)cc(CCC(C)C)c1O", "values": [
      {"measurement": "inhibition", "setting": "Homo sapiens", "result": "Active"}
    ]},
    {"smiles": "COc1cc(/C=C/C(=O)/C=C/c2ccc(O)c(OC)c2)ccc1O", "values": [
      {"measurement": "Activity", "setting": "[2]", "result": "Active"},
      {"measurement": "inhibition", "setting": "[4]", "result": "Dose-dependent effect"},
      {"measurement": "inhibition", "setting": "[5]", "result": "Dose-dependent effect"},
      {"measurement": "Activity", "setting": "[6]", "result": "inactive"},
      {"measurement": "Activity", "setting": "SK-N-SH", "result": "Non-toxic"},
      {"measurement": "inhibition", "setting": "[7]", "result": "inactive"},
      {"measurement": "inhibition", "setting": "[8]", "result": "Dose-dependent effect"},
      {"measurement": "Activity", "setting": "HeLa", "result": "Non-toxic"},
      {"measurement": "Activity", "setting": "[9]", "result": "Active"},
      {"measurement": "Ratio", "setting": "[10]", "result": 4},
      {"measurement": "Activity", "setting": "Jurkat [11]", "result": "Non-toxic"},
      {"measurement": "IC50", "setting": "[12]", "result": 4.7, "unit": "µM"},
      {"measurement": "inhibition", "setting": "Jurkat [13]", "result": "Dose-dependent effect"},
      {"measurement": "IC50", "setting": "[3]", "result": 4.92, "unit": "µM"},
      {"measurement": "inhibition", "setting": "Jurkat [14]", "result": "Dose-dependent effect"}
    ]},
    {"smiles": "COc1cc(/C=C/C(=O)/C=C/c2cc(CC=C(C)C)c(O)c(OC)c2)cc(CC=C(C)C)c1O", "values": [
      {"measurement": "Activity", "setting": "[1]", "result": "inactive"},
      {"measurement": "inhibition", "setting": "Homo sapiens", "result": "Active"}
    ]}
  ]
}
